Results taken from ChEMBL document CHEMBL5661964, “Selective in vivo and in vitro effects of a small molecule inhibitor of cyclin-dependent kinase 4” (J Natl Cancer Inst, 2001).
The source made the active and inactive calls. No cut-off for these calls is given here.

Assays:
[1] = biological target: CDK6/cyclin D1 (Homo sapiens, UniProt Q00534); experiment: Inhibition of GST-tagged human CDK6/Cyclin D1 expressed in baculovirus infected Sf9 cells using retinoblastoma protein in presence of ATP
Procedure, shortened: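 Cdk holoenzymes (Cdk with GST-cyclin or activator), expressed in Sf9 insect cells and purified on glutathione-Sepharose, were combined 1:1. Radiometric reactions used [33P]ATP with GST-pRb(152), the C-terminal 152-residue pRb fragment, as substrate. Label was quantified by phosphorimager. Ten inhibitor concentrations from 0 to 100 μM were run in duplicate across three independent experiments. IC50 came from plotting percent incorporation relative to the no-inhibitor reaction against concentration.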

[2] = test system: MRC5; experiment: Induction of cell cycle arrest in human MRC5 cells assessed as number of cells at S phase at 10 uM after 24 hrs in presence of 10% serum by flow cytometry analysis (reference value: 16.1%); format: functional
[3] = test system: U2OS; experiment: Induction of cell cycle arrest in human U2OS cells assessed as percentage of cells at S phase, cells were released from quinidine block prior to compound addition at 10 uM after 24 hrs by flow cytometry analysis (reference value: 21.39%); format: functional
[4] = test system: U2OS; experiment: Induction of cell cycle arrest in human U2OS cells assessed as percentage of cells at G0/G1 phase, cells were released from mimosine block prior to compound addition at 5 uM after 16 hrs by flow cytometry analysis (reference value: 17.2%); format: functional
[5] = test system: U2OS; experiment: Induction of cell cycle arrest in human U2OS cells assessed as percentage of cells at S phase, cells were released from mimosine block prior to compound addition at 5 uM after 38 hrs by flow cytometry analysis (reference value: […]%); format: functional
[6] = test system: U2OS; experiment: Induction of cell cycle arrest in human U2OS cells assessed as percentage of cells at G2/M phase, cells were released from mimosine block prior to compound addition at 10 uM after 16 hrs by flow cytometry analysis (reference value: 47.6%); format: functional
[7] = test system: U2OS; experiment: Induction of cell cycle arrest in human U2OS cells assessed as percentage of cells at G2/M phase, cells were released from mimosine block prior to compound addition at 10 uM after 38 hrs by flow cytometry analysis (reference value: 32.3%); format: functional
[8] = test system: U2OS; experiment: Induction of cell cycle arrest in human U2OS cells assessed as percentage of cells at SubG1 phase, cells were released from mimosine block prior to compound addition at 10 uM after 16 hrs by flow cytometry analysis (reference value: 2.2%); format: functional
[9] = test system: NIH3T3; experiment: Induction of cell cycle arrest in mouse NIH3T3 cells expressing pRb assessed as percentage of cells at S phase at 10 uM after 24 hrs by flow cytometry analysis (reference value: 12.2%); format: functional
[10] = test system: U2OS; experiment: Induction of cell cycle arrest in human U2OS cells expressing pRb assessed as percentage of cells at G0/G1 phase at 5 uM after 24 hrs by flow cytometry analysis (reference value: 49.8%); format: functional
[11] = test system: U2OS; experiment: Induction of cell cycle arrest in human U2OS cells expressing pRb negative assessed as percentage of cells at S phase at 5 uM after 24 hrs by flow cytometry analysis (reference value: 30.3%); format: functional
[12] = test system: U2OS; experiment: Induction of cell cycle arrest in human U2OS cells expressing pRb negative assessed as percentage of cells at G0/G1 phase at 10 uM after 24 hrs by flow cytometry analysis (reference value: 42.5%); format: functional
[13] = test system: HCT-116; experiment: Antitumor activity against human HCT-116 cells xenografted in nude mouse assessed as decrease tumor volume at 30 mg/kg, ip administered every 12 hrs measured after 29 days; format: functional, organism-based; details: time 29.0 day
Procedure, shortened: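 Female BALB/c nu/nu mice (19–21 g), 8 per group, injected s.c. with 0.1 mL HCT116 suspension (1 × 10^7 viable cells/mL in Hanks' buffer). Treatment started at about 100 mm3 (day 20). Dosing i.p. in 5% DMSO/0.05% Tween 80/95% saline at 10 mL/kg for 29 days; vehicle controls. Caliper volumes taken blinded every 2–4 days as length × width² × π/6. Dunnett ANOVA; growth rate compared as log-volume slopes.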

[14] = biological target: Insulin-like growth factor 1 receptor (Homo sapiens, UniProt P08069); experiment: Inhibition of GST-tagged human IGF-1R expressed in baculovirus infected Sf9 cells using tyrosine-containing peptide substrate in presence of ATP
[15] = biological target: Insulin receptor (Homo sapiens, UniProt P06213); experiment: Inhibition of GST-tagged human Insulin receptor expressed in baculovirus infected Sf9 cells using tyrosine-containing peptide substrate in presence of ATP
Chain of Insulin receptor (P06213 28-758 limits assumed): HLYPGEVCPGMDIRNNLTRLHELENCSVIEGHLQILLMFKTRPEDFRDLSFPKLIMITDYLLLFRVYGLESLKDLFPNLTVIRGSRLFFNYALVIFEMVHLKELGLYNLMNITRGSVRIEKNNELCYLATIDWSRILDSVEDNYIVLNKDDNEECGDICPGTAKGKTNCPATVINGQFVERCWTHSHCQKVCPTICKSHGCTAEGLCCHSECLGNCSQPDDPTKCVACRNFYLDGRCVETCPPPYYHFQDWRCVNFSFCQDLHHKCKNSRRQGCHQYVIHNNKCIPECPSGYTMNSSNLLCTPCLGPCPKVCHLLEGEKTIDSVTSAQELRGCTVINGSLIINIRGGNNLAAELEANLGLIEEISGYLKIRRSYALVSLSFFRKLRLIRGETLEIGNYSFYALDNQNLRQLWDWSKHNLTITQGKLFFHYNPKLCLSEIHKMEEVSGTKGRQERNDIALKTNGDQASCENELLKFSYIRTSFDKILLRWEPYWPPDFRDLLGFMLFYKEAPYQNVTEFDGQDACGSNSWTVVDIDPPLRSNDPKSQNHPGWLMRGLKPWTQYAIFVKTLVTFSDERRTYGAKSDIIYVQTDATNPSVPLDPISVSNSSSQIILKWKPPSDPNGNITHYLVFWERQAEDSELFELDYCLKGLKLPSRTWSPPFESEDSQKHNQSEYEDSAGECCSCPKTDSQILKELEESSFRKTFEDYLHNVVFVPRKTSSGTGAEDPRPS
Chain of Insulin receptor (P06213 763-1382 limits assumed): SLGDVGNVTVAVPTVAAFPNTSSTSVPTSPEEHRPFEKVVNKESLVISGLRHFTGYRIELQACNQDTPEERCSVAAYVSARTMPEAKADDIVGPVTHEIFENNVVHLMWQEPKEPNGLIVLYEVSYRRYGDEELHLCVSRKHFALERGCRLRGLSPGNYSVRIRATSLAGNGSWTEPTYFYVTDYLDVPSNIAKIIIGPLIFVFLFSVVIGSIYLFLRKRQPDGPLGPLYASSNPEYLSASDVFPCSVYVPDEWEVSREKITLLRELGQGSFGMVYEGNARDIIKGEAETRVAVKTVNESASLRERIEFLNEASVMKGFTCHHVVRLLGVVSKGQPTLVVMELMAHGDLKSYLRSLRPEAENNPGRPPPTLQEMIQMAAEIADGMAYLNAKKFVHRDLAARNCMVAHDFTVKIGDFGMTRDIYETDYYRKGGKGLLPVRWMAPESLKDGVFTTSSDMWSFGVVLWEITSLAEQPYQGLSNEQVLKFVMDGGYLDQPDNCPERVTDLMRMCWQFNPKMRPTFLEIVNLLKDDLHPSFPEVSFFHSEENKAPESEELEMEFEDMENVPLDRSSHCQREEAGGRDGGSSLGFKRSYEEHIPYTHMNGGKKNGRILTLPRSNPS

Chain of CDK6/cyclin D1 (P24385 whole entry, the tested form may be a part): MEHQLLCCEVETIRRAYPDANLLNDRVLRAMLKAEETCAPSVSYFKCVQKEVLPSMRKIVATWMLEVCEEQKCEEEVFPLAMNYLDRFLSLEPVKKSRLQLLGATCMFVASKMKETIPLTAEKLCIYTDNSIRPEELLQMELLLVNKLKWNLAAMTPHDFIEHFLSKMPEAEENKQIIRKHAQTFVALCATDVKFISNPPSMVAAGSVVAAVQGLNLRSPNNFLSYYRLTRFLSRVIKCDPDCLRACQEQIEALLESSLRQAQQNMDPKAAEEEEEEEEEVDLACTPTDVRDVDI
Chain of CDK6/cyclin D1 (Q00534 whole entry, the tested form may be a part): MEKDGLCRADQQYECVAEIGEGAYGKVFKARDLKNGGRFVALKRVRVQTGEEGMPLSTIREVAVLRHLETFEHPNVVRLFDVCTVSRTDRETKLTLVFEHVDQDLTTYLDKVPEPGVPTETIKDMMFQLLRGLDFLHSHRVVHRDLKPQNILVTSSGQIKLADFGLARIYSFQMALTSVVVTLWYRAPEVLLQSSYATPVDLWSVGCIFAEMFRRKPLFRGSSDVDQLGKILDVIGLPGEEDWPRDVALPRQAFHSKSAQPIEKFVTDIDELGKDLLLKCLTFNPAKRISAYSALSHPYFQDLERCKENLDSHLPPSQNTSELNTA
Chain of Insulin-like growth factor 1 receptor (P08069 31-736 limits assumed): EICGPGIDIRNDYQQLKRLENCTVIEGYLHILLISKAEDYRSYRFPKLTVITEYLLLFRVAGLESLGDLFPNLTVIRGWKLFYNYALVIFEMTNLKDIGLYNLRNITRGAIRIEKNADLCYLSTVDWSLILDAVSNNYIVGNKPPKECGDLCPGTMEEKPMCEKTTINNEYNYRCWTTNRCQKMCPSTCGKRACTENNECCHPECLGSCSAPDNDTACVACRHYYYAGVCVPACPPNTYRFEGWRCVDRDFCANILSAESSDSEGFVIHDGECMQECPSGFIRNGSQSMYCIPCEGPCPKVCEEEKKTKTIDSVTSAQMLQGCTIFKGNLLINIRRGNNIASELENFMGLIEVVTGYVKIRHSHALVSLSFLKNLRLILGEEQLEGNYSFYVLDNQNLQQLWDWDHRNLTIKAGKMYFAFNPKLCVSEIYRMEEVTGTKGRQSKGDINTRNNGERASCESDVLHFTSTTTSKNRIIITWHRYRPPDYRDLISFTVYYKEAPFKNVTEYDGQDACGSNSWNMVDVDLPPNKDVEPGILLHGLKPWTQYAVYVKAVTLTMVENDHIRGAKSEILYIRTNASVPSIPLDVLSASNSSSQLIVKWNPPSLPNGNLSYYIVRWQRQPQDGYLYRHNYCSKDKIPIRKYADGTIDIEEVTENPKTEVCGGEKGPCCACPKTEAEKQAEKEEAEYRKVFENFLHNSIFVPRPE
Chain of Insulin-like growth factor 1 receptor (P08069 741-1367 limits assumed): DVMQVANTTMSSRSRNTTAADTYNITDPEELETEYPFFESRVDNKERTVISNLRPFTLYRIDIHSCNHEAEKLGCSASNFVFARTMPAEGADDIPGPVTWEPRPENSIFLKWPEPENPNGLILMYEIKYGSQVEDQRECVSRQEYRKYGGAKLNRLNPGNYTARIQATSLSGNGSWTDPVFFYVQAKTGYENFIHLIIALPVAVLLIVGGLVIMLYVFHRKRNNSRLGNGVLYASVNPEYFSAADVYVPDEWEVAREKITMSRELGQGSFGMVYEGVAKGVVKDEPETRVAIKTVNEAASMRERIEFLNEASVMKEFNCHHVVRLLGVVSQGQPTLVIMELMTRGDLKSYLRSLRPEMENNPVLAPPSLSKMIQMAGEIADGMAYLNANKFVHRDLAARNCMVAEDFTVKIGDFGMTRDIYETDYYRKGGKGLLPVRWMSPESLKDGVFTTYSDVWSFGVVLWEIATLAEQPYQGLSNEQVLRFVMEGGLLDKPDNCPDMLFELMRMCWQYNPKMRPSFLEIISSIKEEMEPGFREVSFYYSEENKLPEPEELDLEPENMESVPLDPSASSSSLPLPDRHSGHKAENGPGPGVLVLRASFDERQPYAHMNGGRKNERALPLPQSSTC

- IC50 [1]: 5.6 µM
- IC50 [14]: > 10 µM
- IC50 [15]: > 10 µM
SMILES: CCNc1cc(N[C@H]2CC[C@H](O)CC2)nc(Nc2ccc3c(ccn3Cc3ccccc3)c2)n1
- Activity [2]: 2.4%
- Activity [3]: 7.6%
- Activity [4]: 17.2%
- Activity [5]: 20.6%
- Activity [6]: 41%
- Activity [7]: 13.9%
- Activity [8]: 21.8%
- Activity [9]: 3.1%
- Activity [10]: 79.5%
- Activity [11]: 26.3%
- Activity [12]: 42.8%
- Activity [13]: Active
